Screening data from PubChem.
PPC-1+TRAIL kill = PPC-1 cancer cell killing with TRAIL present | PPC-1 cells + TRAIL, ATPLite viability luminescence | cell killing (% activity), % at 4 µM or 5 µM | actives 0.41% (n = 220,000) | AID 1443;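 active = cell killing above 50% in the first pass at 4 µM, then a duplicate retest at 5 µM averaging 50% or more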;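 also: plate controls were cells with TRAIL plus DMSO for no effect and medium-only wells lacking cells for full effect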
C8 TRAIL sens = sensitizes caspase-8 expressing cells to TRAIL; NB7+C8 cells + TRAIL, ATPlite viability luminescence; inhibition (viability loss, TRAIL sensitization), % at 10 µM; actives 1% (n = 360,000); AID 624354;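 active = compounds causing at least 50% loss of cell viability in the single-dose screen, relative to plate controls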
FLuc inhib CS = Photinus pyralis luciferase inhibition counter-screen. P08659. ATPLite firefly luciferase biochemical luminescence, 10 min. inhibition, % at 10 µM. actives 1.5% (n = 200,000);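 active = inhibition above about 50% when tested at 10 µM, limit read from the data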
Target sequence (P08659 whole entry, looked up): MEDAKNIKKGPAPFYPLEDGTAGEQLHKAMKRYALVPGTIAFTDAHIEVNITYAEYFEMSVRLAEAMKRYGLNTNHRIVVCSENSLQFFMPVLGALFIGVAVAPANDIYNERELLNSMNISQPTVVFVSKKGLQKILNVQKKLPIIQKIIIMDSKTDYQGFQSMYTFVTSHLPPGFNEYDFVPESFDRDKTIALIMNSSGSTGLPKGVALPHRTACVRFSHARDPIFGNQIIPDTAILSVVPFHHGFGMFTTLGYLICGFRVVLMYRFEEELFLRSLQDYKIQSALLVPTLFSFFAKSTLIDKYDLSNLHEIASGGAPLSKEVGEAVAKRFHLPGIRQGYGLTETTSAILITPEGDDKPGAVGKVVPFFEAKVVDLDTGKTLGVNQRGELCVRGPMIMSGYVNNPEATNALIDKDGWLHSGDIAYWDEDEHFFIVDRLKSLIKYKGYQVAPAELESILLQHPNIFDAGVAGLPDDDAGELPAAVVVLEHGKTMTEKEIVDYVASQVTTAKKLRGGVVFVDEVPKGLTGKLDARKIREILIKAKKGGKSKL
FLuc stim CS = affects firefly luciferase, flagging false hits in luciferase stimulation screens; P08659; ATPlite luciferase biochemical, luminescence, 10 min; 0 = ATP-free wells, 1 = DMSO control; activation factor at 10 µM; 200,000 tested, under 10 active; AID 1027;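 active = luciferase activation factor, scaled between plate controls, of at least 2 with compound at 10 µM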
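Material: Luciferase/luciferin reagent mix | Doses: Test compounds dosed from 2 mM stocks in 100% DMSO | Timing: 10 min incubation after luciferase reagent addition, room temperature | Measured by: Luminescence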
Numbers without * were called inactive; · = no result given. This is a sample that favours compounds with a hit; in the whole collection about 1.6% have one here.

SMILES | PPC-1+TRAIL kill | C8 TRAIL sens | FLuc inhib CS | FLuc stim CS
Cc1ccc(-c2cc3ccccc3nc2N2CCCC2)cc1 | 4 | -12 | -5 | 1
Cc1cccc(C(=O)Nc2ccn(C)n2)c1 | · | 14 | · | ·
Cc1ccc(C)c(-n2cc[nH]c2=S)c1 | -4 | -4 | 3 | 1
Cc1ccc(CSc2sc(C(=O)c3ccccc3)c(N)c2C#N)cc1 | -1 | -5 | -9 | 1.1
CCc1ccc(-c2nc(NC(=S)NC(=O)c3cccs3)sc2C)cc1 | 5 | -34 | -5 | 1
CCc1nnc(NC(=O)c2ccc(OC)cc2OC)s1 | 34 | 28 | 54* | 0.5
COc1ccc(CN(C)C(=O)c2cccc(NC(=O)CC3SC(N4CCCCC4)=NC3=O)c2)c(OC)c1 (centres undefined) | · | 38 | · | ·
O=C(Nc1nnc(-c2cccs2)o1)c1ccco1 | 18 | -9 | 2 | 1
Cc1ccsc1/C=N/NC(=O)c1ccccn1 | 14 | 12 | 46 | 0.5
Cc1cc(O)c(/C=N/Nc2ccc(F)cc2)c(=O)o1 | 8 | -3 | 68* | 0.3
CCc1nnc(/N=C/c2c(O)n(-c3ccc(Cl)cn3)c(=O)c3ccccc23)s1 | -1 | 3 | 66* | 0.3
CC(C)c1ccc(NC(=O)Nc2nc(C(N)C3CCCCC3)cs2)cc1 (centres undefined) | · | 88* | · | ·
O=C(Cn1c2ccccc2c(=O)c2ccccc21)N/N=C/c1cc([N+](=O)[O-])ccc1N1CCCCCC1 | 15 | 60* | -6 | 1.1
c1ccc2nc(-c3nc4ccccc4o3)ccc2c1 | 23 | 76* | 88* | 0.1
COc1ccc(N(C(=O)CCl)C(C(=O)NC2CCCCC2)c2cccnc2)cc1 (centres undefined) | 22 | 94* | -10 | 1.1
CCC(=NCc1ccccc1)c1c(C(F)(F)F)[nH]n(-c2nc3ccccc3s2)c1=O | 21 | 5 | 8 | 0.9
COc1ccc(C(=O)CN2C(=O)c3ccccc3S2(=O)=O)cc1 | 38 | 65* | · | ·
O=C(C1=NOC2(C1)C(=O)Nc1ccccc12)N1CCCCC1 (centres undefined) | · | -13 | · | ·
Cc1ccc(S(=O)(=O)c2nnn3c2nc(NCCCN2CCCC2=O)c2ccccc23)cc1C | · | 2 | · | ·
COc1ccc(C(=O)O/N=C(\C)c2ccccc2)cc1 | 7 | 8 | 90* | 0.1
COc1cccc(N2CCN(C(=O)c3ccc(OC)c(S(=O)(=O)NC4CC4)c3)CC2)c1 | · | 8 | · | ·
CC(=O)Nc1ccc(C(=O)OCC(=O)c2cccc([N+](=O)[O-])c2)cc1 | 15 | 1 | -10 | 1.1
C/C(=N\Nc1nc2ccccc2[nH]1)c1ccccn1 | · | 58* | · | ·
CC(C)(C)C(=O)Nc1ccc(NC(=O)c2ccco2)nc1 | · | 95* | · | ·
COc1ccc(/C=N/Nc2nccnc2Cl)cc1 | 34 | 46 | 70* | 0.3
SMILES | PPC-1+TRAIL kill | C8 TRAIL sens | FLuc inhib CS | FLuc stim CS
Cc1ccc2c(c1)Cc1nc3ccccc3nc1-2 | 50 | 59* | 87* | 0.1
C/C(=N\Nc1nc2ccccc2[nH]1)c1ccc2c(c1)OCCO2 | 32 | 40 | 78* | 0.2
CSc1ccc(/C=C/C(=O)c2c(O)cc(C)oc2=O)cc1 | · | 64* | · | ·
CCCc1ccc(-c2cc(C(=O)NCCc3ccc(S(N)(=O)=O)cc3)c3ccccc3n2)cc1 | 38 | 58* | 64* | 0.4
COc1ccc(C(=O)N2CCN(c3ncnc4c(-c5ccccc5)nsc34)CC2)cc1 | 8 | 36 | -9 | 1.1
C=CCn1c(O)c(/C=C2\C=NN=C2c2ccccc2)sc1=S | 7 | 8 | · | ·
O=C1C(=O)N(Cc2ccccc2)C(=O)N1CCOc1ccccc1 | 6 | 3 | -3 | 1
Cc1ccccc1C(=O)Nc1nnc(SCC(=O)NC2CC2)s1 | · | 53* | · | ·
COc1ccc(NC(=O)Cc2ccc(C)c(C)c2)cc1S(=O)(=O)N1CCCCC1 | · | 5 | · | ·
CC(=O)Nc1ccc(/C=N/Nc2nc3ccccc3[nH]2)cc1 | 12 | 75* | 40 | 0.6
CC(C)c1ccc(/C=C/C(=O)Nc2nncs2)cc1 | 29 | 74* | 59* | 0.4
CC(=O)NC(C)(c1ccccc1)c1nc(-c2csc3ccccc23)cs1 (centres undefined) | · | 6 | · | ·
N#Cc1c(NC(=O)c2cccnc2)sc2c1CCC2 | 12 | 27 | 54* | 0.5
COc1cc2[nH]c(-c3ccc(C)cc3)cc(=O)c2cc1OC | 11 | -10 | 27 | 0.7
Cc1ccc(OCC(=O)NC(=S)Nc2ccccn2)c(Br)c1 | · | 84* | · | ·
CC(C)C[C@H]1CNC(=S)N1C[C@H]1CCCN1C[C@H](Cc1ccccc1)N1C[C@H](Cc2ccc(O)cc2)N(CC2CCCCC2)C1=S | · | 68* | · | ·
O=C1C(=Cc2ccccn2)CCc2ccccc21 | · | -1 | · | ·
COc1cc(NC(=O)c2ccccc2)c(OC)cc1NC(=O)CN1C(=O)NC2(CCCCC2C)C1=O (centres undefined) | · | -2 | · | ·
C/C(=N/OC(=O)c1ccc(C)cc1)c1cccs1 | 1 | 7 | 98* | 0
Cc1ccc2cc(NC(=O)c3ccccc3)ccc2n1 | · | 58* | · | ·
Cc1ccc(-c2nc(NC(=O)c3nn(C)cc3[N+](=O)[O-])sc2C)cc1 | 34 | 93* | -6 | 1.1
COc1ccccc1C/C(N)=N/OC(=O)c1ccc(C)c([N+](=O)[O-])c1 | 3 | 55* | -9 | 1.1
COc1cc(SC)ccc1C(=O)Nc1cc(C)c(OCC(=O)N2CCOCC2)c(C)c1 | · | 21 | · | ·
O=C(c1ccncc1)N1CCN(c2cc(-c3ccccc3)nc3cc(-c4cccc(Cl)c4)nn23)CC1 | · | 70* | · | ·
COc1cc2c(cc1OC)-c1nnc(C)n1C(C)(C)C2 | 66* | -11 | -4 | 1
SMILES | PPC-1+TRAIL kill | C8 TRAIL sens | FLuc inhib CS | FLuc stim CS
CSc1ccc(C(=O)/C=C/c2ccc(N)cc2)cc1 | 44 | 55* | 90* | 0.1
COc1ccc(/C(N)=N/OC(=O)c2ccc(OC)c([N+](=O)[O-])c2)cc1OC | 3 | 64* | -4 | 1
COc1cccc(C(=O)N2CCC2(C)C(=O)O)c1 (centres undefined) | · | -7 | · | ·
Cc1ccc(C(=O)N/C(=C\c2ccc(-c3ccccc3[N+](=O)[O-])o2)C(=O)NCCCN2CCOCC2)cc1 | · | 56* | · | ·
Cc1ncc([N+](=O)[O-])n1CCN1C(=O)c2ccccc2C1=O | · | -11 | · | ·
N/C(=N\OC(=O)c1cccs1)C1(c2ccc(Cl)cc2Cl)CC1 | 15 | -1 | · | ·
CC(=O)c1cccc(OCc2cc(C(=O)NCc3nc(C)c(C)s3)no2)c1 | · | -9 | · | ·
Cc1ccc(/C=C/C(=O)Nc2ccncc2)o1 | 0 | 10 | 12 | 0.9
O=C(OCc1ccc(COC(=O)c2cccnc2Cl)cc1)c1cccnc1Cl | 2 | 1 | -10 | 1.1
CCS(=O)(=O)c1ncc(CO)n1CCc1ccccc1 | · | 2 | · | ·
CC(=O)N1CCc2cc(NC(=O)c3ccc(C)cc3)ccc21 | 37 | 41 | 73* | 0.3
Cc1cccc(C)c1NC(=O)C1CCN(S(C)(=O)=O)CC1 | · | 51* | · | ·
